Test results from publication PMC4485437 (Biochemistry, 2015).

Assays:
VcMTAN (WT) [1] = target: T1, VcMTAN (WT) (Vibrio cholerae serotype O1, UniProt Q9KPI8); assay: Isothermal titration calorimetry; format: binding; settings: 25°C; for ΔG: calculated from Ki*; for TΔS: from Gibbs free energy equation
In short: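 Enzyme expressed in E. coli BL21(DE3) and Ni-NTA purified, then stripped of bound adenine by dialysis against phosphate buffer with activated charcoal. Sample cell held 60–120 μM dimer; test compound in dialysate was injected, degassed solutions, 25°C. Fit to a two-independent-site model gave ΔH per catalytic site. ΔG = RT ln Ki*, with Ki* from 0.8 mM MTA plus xanthine oxidase at 305 nm. −TΔS came from the Gibbs equation.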

VcMTANA113P [2] = target: T2, VcMTANA113P (Vibrio cholerae serotype O1, UniProt Q9KPI8, A113P); assay: Isothermal titration calorimetry; format: binding; settings: for ΔH / ΔG / TΔS: 25°C; for ΔG: calculated from Ki*; for TΔS: from Gibbs free energy equation
VcMTANV153I [3] = target: T3, VcMTANV153I (Vibrio cholerae serotype O1, UniProt Q9KPI8, V153I); assay: Isothermal titration calorimetry; format: binding
[4] = target: T4, VcMTANA113P/V153I (VcMTANDOUBLE) (Vibrio cholerae serotype O1, UniProt Q9KPI8, A113P/V153I); assay: Isothermal titration calorimetry; format: binding
[5] = target: T5, VcMTANA113P/V153I/R158G (Vc[…]) (Vibrio cholerae serotype O1, UniProt Q9KPI8, A113P/R158G/V153I); assay: Isothermal titration calorimetry; format: binding; settings: single site, 25°C
EcMTAN [6] = target: T6, EcMTAN (Escherichia coli, UniProt P0AF12); assay: Isothermal titration calorimetry; format: binding; settings: 25°C; for ΔG: calculated from Ki*; for TΔS: from Gibbs free energy equation
In short: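 Copurified adenine stripped by dialysis against phosphate buffer with activated charcoal. 60–120 μM dimer in cell, dialysate as reference. Test compound in dialysate; solutions filtered and degassed. Titrated at 25°C. Isotherms fit to two independent sites; ΔH from integrated heat. ΔG = RT ln Ki*, using first-site […] from low-substrate luciferase-coupled assay. −TΔS from ΔG = ΔH − TΔS.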

VcMTAN (WT) [7] = target: T1, VcMTAN (WT); assay: Titration of [14C]MTDIA to MTAN; format: binding; settings: MTAN dimer 27−85 μM
VcMTANA113P [8] = target: T2, VcMTANA113P; assay: Titration of [14C]MTDIA to MTAN; format: binding; settings: MTAN dimer 27−33 μM
VcMTANV153I [9] = target: T3, VcMTANV153I; assay: Titration of [14C]MTDIA to MTAN; format: binding; settings: MTAN dimer 27−33 μM
[10] = target: T4, VcMTANA113P/V153I (VcMTANDOUBLE); assay: Titration of [14C]MTDIA to MTAN; format: binding; settings: MTAN dimer 27−33 μM
VcMTAN (WT) [11] = target: T1, VcMTAN (WT); assay: Luminescence-based steady-state kinetic assay; format: biochemical; settings: substrate MTA
VcMTANA113P [12] = target: T2, VcMTANA113P; assay: Luminescence-based steady-state kinetic assay; format: biochemical; settings: substrate MTA
VcMTANV153I [13] = target: T3, VcMTANV153I; assay: Luminescence-based steady-state kinetic assay; format: biochemical; settings: substrate MTA
[14] = target: T4, VcMTANA113P/V153I (VcMTANDOUBLE); assay: Luminescence-based steady-state kinetic assay; format: biochemical; settings: substrate MTA
[15] = target: T5, VcMTANA113P/V153I/R158G (Vc[…]); assay: Luminescence-based steady-state kinetic assay; format: biochemical; settings: substrate MTA
EcMTAN [16] = target: T6, EcMTAN; assay: Luminescence-based steady-state kinetic assay; format: biochemical; settings: substrate MTA
In short: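 His6-tagged enzyme was expressed in E. coli BL21(DE3) (1 mM IPTG, 37°C, 10 h) and purified on Ni-NTA. Product adenine was converted to ATP by excess yeast APRTase (20 microunits/well) and C. symbiosum PPDK (320 microunits/well), then read by luciferase luminescence at 570 nm. Enzyme 5–25 pM; reactions started with 0.02–1 μM MTA.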

[17] = test system: E. coli DHFR (EcDHFR) Asp27Glu; settings: Asp27Glu vs native EcDHFR; cited from earlier work
[18] = single site, 25°C, from Gibbs free energy equation

Compound: CSC[C@H]1CN(Cc2c[nH]c3c(N)ncnc23)C[C@@H]1O [MTDIA, 4′-deaza-1′-aza-2′-deoxy-1′-(9-[^14C]methylene)-Immucillin-A]
- ΔH (VcMTAN (WT) [1]; first site): -6.0 ± 0.2 kcal/mol
- ΔG (VcMTAN (WT) [1]; first site): -15.8 ± 0.1 kcal/mol
- TΔS (VcMTAN (WT) [1]; first site): -9.8 ± 0.2 kcal/mol
- ΔH (VcMTAN (WT) [1]; second site): -2.6 ± 0.3 kcal/mol
- ΔG (VcMTAN (WT) [1]; second site): -14.3 ± 0.2 kcal/mol
- TΔS (VcMTAN (WT) [1]; second site): -11.7 ± 0.4 kcal/mol
- enthalpy of MTDIA binding less favorable than parent VcMTAN (VcMTANA113P [2]; VcMTANA113P vs VcMTAN): 3 kcal/mol
- ΔH (VcMTANA113P [2]; first site): -2.9 ± 0.1 kcal/mol
- ΔG (VcMTANA113P [2]; first site): -13.9 ± 0.1 kcal/mol
- TΔS (VcMTANA113P [2]; first site): -11.0 ± 0.1 kcal/mol
- ΔH (VcMTANA113P [2]; second site): -1.8 ± 0.2 kcal/mol
- ΔG (VcMTANA113P [2]; second site): -13.5 ± 0.8 kcal/mol
- TΔS (VcMTANA113P [2]; second site): -11.7 ± 0.8 kcal/mol
- enthalpy of MTDIA binding more favorable than that of VcMTANA113P (VcMTANV153I [3]; VcMTANV153I vs VcMTANA113P): -2.0 kcal/mol
- ΔH (VcMTANV153I [3]; single site, 25°C): -4.9 ± 0.1 kcal/mol
- TΔS (VcMTANV153I [3]; [18]): -5.7 ± 0.2 kcal/mol
- enthalpy of MTDIA binding more favorable than that of VcMTANA113P ([4]; VcMTANDOUBLE vs VcMTANA113P): -1.0 kcal/mol
- ΔH ([4]; single site, 25°C): -3.9 ± 0.1 kcal/mol
- ΔG ([4]; single site, 25°C, calculated from Ki*): -15.7 ± 0.1 kcal/mol
- TΔS [4, 18]: -11.8 ± 0.1 kcal/mol
- ΔH [5]: -4.8 ± 0.2 kcal/mol
- ΔG ([5]; calculated from Ki*): -13.3 ± 0.1 kcal/mol
- TΔS ([5]; from Gibbs free energy equation): -8.5 ± 0.2 kcal/mol
- ΔH (EcMTAN [6]; first site): -18.9 ± 0.2 kcal/mol
- ΔG (EcMTAN [6]; first site): -17.4 ± 0.9 kcal/mol
- TΔS (EcMTAN [6]; first site): 1.5 ± 0.9 kcal/mol
- ΔH (EcMTAN [6]; second site): -16.8 ± 0.2 kcal/mol
- ΔG (EcMTAN [6]; second site): -10.2 ± 0.1 kcal/mol
- TΔS (EcMTAN [6]; second site): 6.6 ± 0.2 kcal/mol
- binding of MTDIA* on titration to one or two catalytic sites per dimer (VcMTAN (WT) [7]): complete binding at the first site and near-stoichiometric binding at the second site
- binding of MTDIA* on titration to one or two catalytic sites per dimer (VcMTANA113P [8]): complete binding at the first site and near-stoichiometric binding at the second site
- binding of MTDIA* on titration to one or two catalytic sites per dimer (VcMTANV153I [9]): left more MTDIA* unbound as both the first and second sites were titrated
- binding of MTDIA* on titration to one or two catalytic sites per dimer [10]: left more MTDIA* unbound as both the first and second sites were titrated

Compound: 5′-methylthioadenosine [MTA]
- kcat (VcMTAN (WT) [11]): 0.18 ± 0.01 s⁻¹
- Km (VcMTAN (WT) [11]; first-catalytic site filling): 0.061 ± 0.006 µM
- kcat (VcMTANA113P [12]): 0.17 ± 0.01 s⁻¹
- Km (VcMTANA113P [12]; first-catalytic site filling): 0.262 ± 0.029 µM
- kcat (VcMTANV153I [13]): (7.9 ± 4) × 10^−3 s^−1
- Km (VcMTANV153I [13]; first-catalytic site filling): 0.43 ± 0.047 µM
- kcat [14]: (7.4 ± 3) × 10^−2 s^−1
- Km ([14]; first-catalytic site filling): 0.202 ± 0.023 µM
- kcat [15]: 0.11 ± 0.01 s⁻¹
- Km ([15]; first-catalytic site filling): 0.536 ± 0.122 µM
- kcat (EcMTAN [16]): 0.32 ± 0.01 s⁻¹
- Km (EcMTAN [16]; first-catalytic site filling): 0.139 ± 0.018 µM

Compound: Nc1nc(=O)c2c([nH]1)NCC(CNc1ccc(C(=O)N[C@@H](CCC(=O)O)C(=O)O)cc1)=N2 [DHF, 7,8-dihydrofolate]
- KM(DHF) increase [17]: 20 fold

Compound: CN(Cc1cnc2nc(N)nc(N)c2n1)c1ccc(C(=O)N[C@@H](CCC(=O)O)C(=O)O)cc1 [methotrexate]
- methotrexate affinity decrease [17]: 176 fold
